Data set [1] is described as follows: Inhibition of Plasmodium falciparum FabG. The gist of the method: (§1)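 Recombinant P. falciparum FAS-II enzymes (FabI, FabZ, FabG) were assayed for inhibition. IC50 values (μg/ml) are the average of at least two independent assays run in duplicate.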
A short description of data set [2]: Inhibition of Plasmodium falciparum FabZ. The gist of the method: as §1
Data set [3] is described as follows: Inhibition of Plasmodium falciparum FabI. In short, it runs like this:
as §1

For another data set, the system named is L6. In words: Cytotoxicity against rat L6 cells. It is filed as cell-based.
Data set [4] is filed under the species Danio rerio. As to the kind of experiment: Hepatotoxicity in zebrafish larvae during 3 to 6 days of post-fertilization. The conditions noted are these: in vivo. In kind it is organism-based. The gist of the method: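 Larvae with DsRed-fluorescent livers are exposed from 3 dpf for 3 days, at a range of concentrations up to each compound's maximum tolerated concentration. Vehicle is 1% DMSO, and paracetamol 300 μM is the positive control. At 6 dpf, livers are imaged and scored as normal, reduced fluorescence, reduced size, enlarged or absent.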

A short description of data set [5]: Critical micelle concentration of the compound in 1X phosphate-buffered saline containing rhodamine 6G at 2.5 x 10^-6 M by spectrophotometry. It is filed as ADME. The note with it: buffer.
In data set [6] the test system is Plasmodium berghei. As to the kind of experiment: Antimalarial activity against liver stage of GFP-expressing Plasmodium berghei infected in human Huh7 cells assessed as reduction in parasite load treated after 2 hrs of infection for 46 hrs by confocal microscopy. In kind it is functional, organism-based. The note with it: Huh-7. In short, it runs like this:
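Huh7 hepatoma cells infected with GFP-expressing P. berghei sporozoites. Treated at 2 hpi for 46 h at single fixed concentrations; vehicle DMSO 0.4%. Cells fixed in 4% PFA. Exo-erythrocytic forms immunolabelled with anti-PbHsp70 and an Alexa-488 secondary antibody; nuclei stained with Hoechst. Imaged by confocal microscopy.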

The nature of data set [7]: Cytotoxicity against human HuH7 cells assessed as cell viability by Alamar Blue assay. It is filed as cell-based. The conditions noted are these: huh-7. The gist of the method: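 Host-cell viability was measured in the same P. berghei-infected Huh7 wells. Cells were treated from 2 hpi, and Alamar Blue fluorescence was read at the time of infection analysis (48 hpi). Cell confluency is reported in arbitrary units.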
(The colour change of resazurin is a common sign of viable cells or microbes.)

Another data set deals with Plasmodium falciparum. As to the kind of experiment: Antimalarial activity against blood stage of multidrug-resistant Plasmodium falciparum K1 after 72 hrs by [3H]hypoxanthine incorporation assay. In kind it is functional, organism-based. In short, it runs like this:
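Blood-stage P. falciparum K1 growth is measured by 3H-hypoxanthine incorporation. IC50 is given in μg/ml as the mean of at least two independent assays, each run in duplicate.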

Data set [8] has as its system Plasmodium berghei. As to the kind of experiment: Antimalarial activity against liver stage of Plasmodium berghei infected in human Huh7 cells assessed as reduction in parasite load treated after 2 hrs of infection for 46 hrs by luciferase assay. In kind it is functional, organism-based. The conditions noted are these: Huh-7, Liver. The gist of the method: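 Huh7 hepatoma cells infected with luciferase-expressing P. berghei sporozoites. Parasite load measured by luciferase signal at 44 hpi (48 hpi in the figure legend) and expressed as percent of control. IC50 is the average of at least two independent assays run in duplicate.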

Data set [9] is filed under the species Danio rerio. As to the kind of experiment: Hepatotoxicity in zebrafish larvae at 300 uM measured during 3 to 6 days of post-fertilization. In kind it is organism-based. The conditions noted are these: in vivo. In short, it runs like this: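 Larvae with DsRed-fluorescent livers were exposed from 3 to 6 dpf; vehicle was 1% DMSO. At 6 dpf, livers were photographed under a stereomicroscope and scored as normal, reduced fluorescence, reduced size, enlarged or absent. Paracetamol 300 μM served as the positive control.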

Values after ≈ are worked out from the molar mass of the structure shown. Active and inactive are the calls of the source. No cut-off for these calls is given here.

This note sets out measurements from ChEMBL document CHEMBL3351951, “2-Octadecynoic acid as a dual life stage inhibitor of Plasmodium infections and plasmodial FAS-II enzymes” (Bioorg Med Chem Lett, 2014).

Broadly, the IC50 is the midpoint of a concentration-inhibition curve.

For the compound `O=C(O[C@@H]1Cc2c(O)cc(O)cc2O[C@@H]1c1cc(O)c(O)c(O)c1)c1cc(O)c(O)c(O)c1` [EPIGALOCATECHIN GALLATE], the results for the half-inhibitory concentration (IC50) in [1] and in [2] were 0.2 mg/L (≈ 0.436 µM) and 0.03 mg/L (≈ 0.0654 µM), respectively.

Regarding `Oc1cc(Cl)ccc1Oc1ccc(Cl)cc1Cl` [TRICLOSAN], the IC50 in data set [3] turned out to be 0.015 mg/L (≈ 0.0518 µM).

With `COc1cc([C@@H]2c3cc4c(cc3[C@H](O)[C@H]3COC(=O)[C@H]23)OCO4)cc(OC)c1OC` [PODOFILOX], in the data set with L6, the IC50 was found to be 0.02 mg/L (≈ 0.0483 µM).

Regarding `CCCCCCCCCCCCCCCC#CC(=O)O`, the IC50 in data set [3] came out at 0.3 mg/L (≈ 1.07 µM); in the data set on Plasmodium falciparum, 6 mg/L (≈ 21.4 µM); in the data set on Plasmodium berghei [8] it was 0.34 mg/L (≈ 1.21 µM); in [1] it was 0.8 mg/L (≈ 2.85 µM); in data set [2], 0.28 mg/L (≈ 0.998 µM). The MTD in the data set filed under Danio rerio [4] came to 1 µM. This compound registered a CMC in [5] of 50 µg/mL. For the same compound, the inhibition entry in the data set on Plasmodium berghei [6] was “Active”. Besides, the Activity entry in data set [7] was “Non-toxic”.

On to `CCCCCCCCCCCC#CC(=O)O`, for which the half-inhibitory concentration (IC50) in data set [3] was determined as 1.2 mg/L (≈ 5.35 µM); in the data set with Plasmodium berghei [8] it was 2.87 mg/L (≈ 12.8 µM); in [1], 5.5 mg/L (≈ 24.5 µM); in data set [2], 3.5 mg/L (≈ 15.6 µM). This compound yielded an MTD in the data set listed under Danio rerio [4] of 1.2 µM. In data set [7], the Activity result is given as “Non-toxic”.

Regarding `CCCCCCCCCCCCCCCC(=O)O` [PALMITIC ACID], the IC50 was over 100 mg/L in [3], over 25 mg/L in the data set with Plasmodium berghei [8], over 100 mg/L in data set [1] and over 100 mg/L in [2]. In the data set listed under Danio rerio [4], this compound registered an MTD of 700 µM.

With `CC(=O)Nc1ccc(O)cc1` [ACETAMINOPHEN], the Activity entry in the data set filed under Danio rerio [9] is “Toxic”.
